Source: BindingDB's records for doi:10.1016/j.bmcl.2005.10.065 (Cytrx Laboratories, 2005)

Molecular target: T1, NADP-dependent malic enzyme (Homo sapiens, UniProt P48163)
T1 sequence (P48163 whole entry): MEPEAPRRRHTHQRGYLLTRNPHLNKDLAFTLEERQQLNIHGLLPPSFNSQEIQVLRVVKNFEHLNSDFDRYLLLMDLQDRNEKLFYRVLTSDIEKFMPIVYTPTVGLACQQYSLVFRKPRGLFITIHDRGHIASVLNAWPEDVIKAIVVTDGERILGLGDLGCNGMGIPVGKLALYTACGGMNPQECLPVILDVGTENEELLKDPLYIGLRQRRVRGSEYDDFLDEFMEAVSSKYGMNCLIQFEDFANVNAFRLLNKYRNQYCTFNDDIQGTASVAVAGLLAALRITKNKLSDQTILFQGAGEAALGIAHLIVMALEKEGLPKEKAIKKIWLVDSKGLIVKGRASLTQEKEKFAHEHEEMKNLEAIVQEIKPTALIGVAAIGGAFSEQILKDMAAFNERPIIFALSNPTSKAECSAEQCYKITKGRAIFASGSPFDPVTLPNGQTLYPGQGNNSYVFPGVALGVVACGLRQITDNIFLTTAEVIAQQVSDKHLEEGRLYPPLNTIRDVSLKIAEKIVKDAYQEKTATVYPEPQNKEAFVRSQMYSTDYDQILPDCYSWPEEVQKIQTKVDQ
Experiment: Inhibitory activity against cytosolic malic enzyme
Procedure, shortened: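 Coupled endpoint assay. Enzyme pre-incubated with compound 45 min at room temperature in 85 mM Tris pH 7.5 containing 2 mM malic acid and 5 mM MnCl2. Reaction started with 124 µM NADP, run 30 min at room temperature, stopped with 0.5 M EDTA. NADPH formed read via MTS/PMS reduction to formazan, absorbance at 492 nm.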

IC50 [µM] | Structure (SMILES)
> 20 | COc1ccc(N2CCN(c3cc(O)n(-c4cccc(Cl)c4Cl)c3O)CC2)cc1 [1-(2,3-dichlorophenyl)-3-(4-(4-methoxyphenyl)piperazin-1-yl)pyrrolidine-2,5-dione]
> 20 | COc1ccc(N2CCN(c3cc(O)n(-c4ccccc4)c3O)CC2)cc1 [3-(4-(4-methoxyphenyl)piperazin-1-yl)-1-phenylpyrrolidine-2,5-dione]
